# Key:
# A549 [1] = experiment: Induction of apoptosis in human A549 cells assessed as morphological changes by measuring rounded cells with weak adhesion incubated for 24 hrs; type: functional, cell-based
# Procedure, shortened: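 A549 cells were plated at 3 × 10^5/well and cultured 12 h, then exposed to various concentrations for 24 h. Morphology was observed by microscopy. AO-EB stain (1 mg/mL each, in PBS) was applied for 10 min at room temperature in the dark. Harvested cells were stained with PI for 15 min at room temperature in the dark, then washed. Both stains were examined by fluorescence microscopy.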
# A549 [2] = experiment: Antimigratory activity in human A549 cells assessed as reduction in cell invasion incubated for 36 hrs by matrigel transwell migration assay; type: functional, cell-based
# Procedure, shortened: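 Cells were suspended at 1 × 10^4/mL in RPMI-1640 with 1% FBS and seeded in the upper chamber. For the invasion assay the upper chamber was coated with Matrigel. The lower chamber held medium with 10% FBS. Compound was given at various concentrations for 36 h. Membranes were methanol-fixed and stained with 0.1% crystal violet. Cells on the lower side were counted relative to control (100%). Mean ± SD, ≥3 experiments.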
structure (smiles),measurement,setting,value
CN1C(=O)C2(C(C#N)=C(N)Oc3cc4oc(-c5ccccc5)cc(=O)c4c(O)c32)c2cc(Br)ccc21 (configuration not stated),Activity,A549 [1],Dose-dependent effect
same,inhibition,A549 [2],Dose-dependent effect
